Test results as given in ChEMBL document CHEMBL4219021, “Discovery of a Small-Molecule Degrader of Bromodomain and Extra-Terminal (BET) Proteins with Picomolar Cellular Potencies and Capable of Achieving Tumor Regression” (J Med Chem, 2018).
Activity calls are given as the source filed them. The calls are words filed in the database; no cut-off is given here.

What was measured:
[1] = target: T1, Protein cereblon/Bromodomain-containing protein 3/Cullin-4A (Homo sapiens) (UniProt Q15059+Q96SW2+Q13619); experiment: Induction of cereblon/cullin 4A-mediated BRD3 degradation in human RS4:11 cells at 100 to 300 nM after 3 hrs by Western blot method; assay type: cell-based
T1 sequence (Q13619 whole entry, looked up): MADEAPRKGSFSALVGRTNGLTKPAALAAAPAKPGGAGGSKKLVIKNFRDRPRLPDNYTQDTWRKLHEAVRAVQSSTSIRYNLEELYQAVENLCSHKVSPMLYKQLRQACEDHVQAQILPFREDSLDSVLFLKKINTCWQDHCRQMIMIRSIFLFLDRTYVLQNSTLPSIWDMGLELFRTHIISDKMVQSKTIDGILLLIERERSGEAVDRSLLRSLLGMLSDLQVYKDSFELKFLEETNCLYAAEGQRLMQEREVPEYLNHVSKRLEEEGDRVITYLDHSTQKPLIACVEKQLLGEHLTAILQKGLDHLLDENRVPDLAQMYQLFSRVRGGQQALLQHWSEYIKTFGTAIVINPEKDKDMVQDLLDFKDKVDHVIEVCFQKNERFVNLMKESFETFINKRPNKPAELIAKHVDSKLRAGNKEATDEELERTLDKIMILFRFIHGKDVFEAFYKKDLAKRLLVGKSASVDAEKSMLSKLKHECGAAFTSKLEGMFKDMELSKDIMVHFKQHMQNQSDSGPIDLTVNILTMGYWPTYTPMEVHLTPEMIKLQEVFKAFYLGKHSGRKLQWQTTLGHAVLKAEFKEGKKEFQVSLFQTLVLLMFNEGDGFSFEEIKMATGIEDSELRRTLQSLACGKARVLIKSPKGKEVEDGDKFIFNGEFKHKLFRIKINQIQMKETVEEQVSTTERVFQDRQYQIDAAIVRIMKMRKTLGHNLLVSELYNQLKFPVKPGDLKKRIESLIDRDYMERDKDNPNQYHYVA
T1 sequence (Q15059 whole entry, looked up): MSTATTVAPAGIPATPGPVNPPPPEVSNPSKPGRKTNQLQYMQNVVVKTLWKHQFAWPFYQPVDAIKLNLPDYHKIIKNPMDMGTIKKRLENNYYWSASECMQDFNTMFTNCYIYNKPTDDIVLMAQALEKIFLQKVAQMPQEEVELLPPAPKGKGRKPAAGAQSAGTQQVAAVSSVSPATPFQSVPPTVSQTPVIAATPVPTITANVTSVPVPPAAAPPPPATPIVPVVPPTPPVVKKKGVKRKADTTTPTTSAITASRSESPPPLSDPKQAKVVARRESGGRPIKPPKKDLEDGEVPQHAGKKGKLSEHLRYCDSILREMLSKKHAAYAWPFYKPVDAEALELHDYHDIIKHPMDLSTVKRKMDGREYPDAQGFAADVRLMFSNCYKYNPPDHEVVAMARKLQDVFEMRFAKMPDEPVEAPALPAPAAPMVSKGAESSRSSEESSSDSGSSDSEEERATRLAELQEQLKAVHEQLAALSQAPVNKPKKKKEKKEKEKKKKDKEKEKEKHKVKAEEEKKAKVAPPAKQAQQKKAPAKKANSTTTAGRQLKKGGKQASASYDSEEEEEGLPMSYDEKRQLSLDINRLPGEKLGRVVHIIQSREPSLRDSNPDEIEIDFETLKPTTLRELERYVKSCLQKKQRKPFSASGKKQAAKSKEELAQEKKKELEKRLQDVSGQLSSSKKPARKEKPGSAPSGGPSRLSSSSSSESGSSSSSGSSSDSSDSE
T1 sequence (Q96SW2 whole entry, looked up): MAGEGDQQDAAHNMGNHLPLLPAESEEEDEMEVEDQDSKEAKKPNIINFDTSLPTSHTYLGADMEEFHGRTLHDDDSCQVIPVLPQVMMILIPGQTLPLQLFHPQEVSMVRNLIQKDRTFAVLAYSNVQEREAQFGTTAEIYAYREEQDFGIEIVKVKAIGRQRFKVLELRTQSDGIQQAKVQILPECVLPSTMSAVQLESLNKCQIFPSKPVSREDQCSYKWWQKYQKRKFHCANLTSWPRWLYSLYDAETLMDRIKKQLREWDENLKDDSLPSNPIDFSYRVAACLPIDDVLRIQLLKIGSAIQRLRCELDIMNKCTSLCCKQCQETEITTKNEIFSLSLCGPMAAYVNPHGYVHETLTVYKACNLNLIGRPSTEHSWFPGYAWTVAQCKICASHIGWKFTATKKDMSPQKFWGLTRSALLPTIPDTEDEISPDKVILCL
Outline: (§1)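 RS4;11 cells (2 × 10⁶/well) treated for 3 h at the indicated concentrations. Lysed in RIPA with protease inhibitors and immunoblotted for BRD2, BRD3 and BRD4 with specific antibodies.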

[2] = target: T2, Bromodomain-containing protein 4 (Homo sapiens, UniProt O60885); experiment: Inhibition of FAM-labeled ZBA248 binding to recombinant N-terminal His6-tagged BRD4 bromodomain 2 (333 to 460 residues) (unknown origin) expressed in Escherichia coli Rosetta2 DE3 after 30 mins by fluorescence polarization assay
[3] = target: T3, Bromodomain-containing protein 2 (Homo sapiens, UniProt P25440); experiment: Inhibition of FAM-labeled ZBA248 binding to recombinant N-terminal His6-tagged BRD2 bromodomain 2 (349 to 460 residues) (unknown origin) expressed in Escherichia coli Rosetta2 DE3 after 30 mins by fluorescence polarization assay
T3 sequence (P25440 whole entry, the tested form may be a part): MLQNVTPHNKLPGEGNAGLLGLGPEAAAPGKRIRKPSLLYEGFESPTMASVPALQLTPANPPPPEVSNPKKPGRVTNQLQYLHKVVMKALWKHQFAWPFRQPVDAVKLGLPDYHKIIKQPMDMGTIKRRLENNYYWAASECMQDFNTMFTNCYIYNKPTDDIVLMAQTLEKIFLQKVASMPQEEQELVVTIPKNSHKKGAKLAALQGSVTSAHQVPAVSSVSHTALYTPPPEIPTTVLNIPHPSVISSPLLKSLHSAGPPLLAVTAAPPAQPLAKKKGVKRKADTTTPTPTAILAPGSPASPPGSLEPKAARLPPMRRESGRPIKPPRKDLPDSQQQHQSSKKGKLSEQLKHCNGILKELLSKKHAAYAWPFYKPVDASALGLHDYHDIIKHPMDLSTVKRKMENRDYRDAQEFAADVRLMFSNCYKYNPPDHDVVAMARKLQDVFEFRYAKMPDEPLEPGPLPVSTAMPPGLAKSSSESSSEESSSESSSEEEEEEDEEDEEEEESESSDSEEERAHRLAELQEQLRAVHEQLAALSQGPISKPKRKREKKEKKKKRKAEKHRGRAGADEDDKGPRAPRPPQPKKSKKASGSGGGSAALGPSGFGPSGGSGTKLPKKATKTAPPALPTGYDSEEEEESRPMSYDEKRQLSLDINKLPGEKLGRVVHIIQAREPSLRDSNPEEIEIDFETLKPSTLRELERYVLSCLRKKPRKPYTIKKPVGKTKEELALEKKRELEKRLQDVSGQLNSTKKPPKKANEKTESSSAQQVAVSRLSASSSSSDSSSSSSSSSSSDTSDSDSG

[4] = target: T1, Protein cereblon/Bromodomain-containing protein 3/Cullin-4A (Homo sapiens); experiment: Induction of cereblon/cullin 4A-mediated BRD3 degradation in human RS4:11 cells at 30 to 1000 nM after 24 hrs by Western blot method; assay type: cell-based
Outline: (§2)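 Western blot of RS4;11 cells (2 × 10⁶ cells/well) in RPMI 1640 with 10% FBS, 37 °C, 5% CO₂, used within three months of thawing. Compound exposure was 3 h or 24 h at the indicated concentrations. Cells were lysed in RIPA with protease inhibitors, and BRD2, BRD3 and BRD4 were detected with specific antibodies, with GAPDH as loading control.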

[5] = tested on: MOLM-13; experiment: Cytotoxicity against human MOLM13 cells assessed as cell growth inhibition after 4 days by WST-8 assay; assay type: functional, cell-based; settings: MOLM-13, 96 h
[6] = tested on: RS4-11; experiment: Cytotoxicity against human RS4:11 cells assessed as cell growth inhibition after 4 days by WST-8 assay; assay type: functional, cell-based; settings: RS4-11, 96 h
[7] = target: T4, Bromodomain-containing protein 3 (Homo sapiens, UniProt Q15059); experiment: Inhibition of FAM-labeled ZBA248 binding to recombinant N-terminal His6-tagged BRD3 bromodomain 1 (24 to 144 residues) (unknown origin) expressed in Escherichia coli Rosetta2 DE3 after 30 mins by fluorescence polarization assay
T4 sequence (Q15059 whole entry, the tested form may be a part): as the sequence (Q15059 whole entry, looked up) above

[8] = species: Homo sapiens; experiment: Induction of cereblon/cullin 4A-mediated BET degradation in human RS4:11 cells assessed as downregulation of c-myc protein level at 300 to 1000 nM after 24 hrs by Western blot method; assay type: cell-based
Outline: (§3)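 RS4;11 cells (2 × 10⁶/well) treated for 24 h at the indicated concentrations. Lysed in RIPA with protease inhibitors and immunoblotted for BRD2, BRD3, BRD4, c-Myc and PARP, with GAPDH as loading control.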

[9] = target: T3, Bromodomain-containing protein 2; experiment: Inhibition of FAM-labeled ZBA248 binding to recombinant N-terminal His6-tagged BRD2 bromodomain 1 (72 to 205 residues) (unknown origin) expressed in Escherichia coli Rosetta2 DE3 after 30 mins by fluorescence polarization assay
[10] = tested on: RS4-11; experiment: Induction of cell cycle arrest in human RS4:11 cells after 24 hrs by propidium iodide staining based flow cytometry; assay type: functional
Outline: (§4)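 RS4;11 or MOLM-13 cells treated with compound for 24 h, then analyzed by flow cytometry. Cell cycle read by propidium iodide staining and apoptosis by annexin V/propidium iodide staining.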

[11] = target: T5, Protein cereblon/Bromodomain-containing protein 2/Cullin-4A (Homo sapiens) (UniProt P25440+Q96SW2+Q13619); experiment: Induction of cereblon/cullin 4A-mediated BRD2 degradation in human RS4:11 cells at 100 to 300 nM after 3 hrs by Western blot method; assay type: cell-based; outline: as §1
T5 sequence (P25440 whole entry, looked up): as the sequence (P25440 whole entry, the tested form may be a part) above
T5 sequence (Q13619 whole entry, looked up): as the sequence (Q13619 whole entry, looked up) above
T5 sequence (Q96SW2 whole entry, looked up): as the sequence (Q96SW2 whole entry, looked up) above

[12] = tested on: RS4-11; experiment: Induction of apoptosis in human RS4:11 cells at 30 to 300 nM after 24 hrs by Annexin-V/propidium iodide staining based flow cytometry; assay type: functional, cell-based; outline: as §4
[13] = target: T6, Protein cereblon/Bromodomain-containing protein 4/Cullin-4A (Homo sapiens) (UniProt O60885+Q96SW2+Q13619); experiment: Induction of cereblon/cullin 4A-mediated BRD4 degradation in human RS4:11 cells at 100 to 300 nM after 3 hrs by Western blot method; assay type: cell-based; outline: as §2
[14] = tested on: MOLM-13; experiment: Induction of cell cycle arrest in human MOLM13 cells after 24 hrs by propidium iodide staining based flow cytometry; assay type: functional; outline: as §4
[15] = target: T4, Bromodomain-containing protein 3; experiment: Inhibition of FAM-labeled ZBA248 binding to recombinant N-terminal His6-tagged BRD3 bromodomain 2 (306 to 417residues) (unknown origin) expressed in Escherichia coli Rosetta2 DE3 after 30 mins by fluorescence polarization assay
[16] = target: T2, Bromodomain-containing protein 4; experiment: Inhibition of FAM-labeled ZBA248 binding to recombinant N-terminal His6-tagged BRD4 bromodomain 1 (44 to 168 residues) (unknown origin) expressed in Escherichia coli Rosetta2 DE3 after 30 mins by fluorescence polarization assay
[17] = target: T5, Protein cereblon/Bromodomain-containing protein 2/Cullin-4A (Homo sapiens); experiment: Induction of cereblon/cullin 4A-mediated BRD2 degradation in human RS4:11 cells at 30 to 1000 nM after 24 hrs by Western blot method; assay type: cell-based; outline: as §3
[18] = target: T6, Protein cereblon/Bromodomain-containing protein 4/Cullin-4A (Homo sapiens); experiment: Induction of cereblon/cullin 4A-mediated BRD4 degradation in human RS4:11 cells at 30 to 1000 nM after 24 hrs by Western blot method; assay type: cell-based; outline: as §2
[19] = tested on: MOLM-13; experiment: Induction of apoptosis in human MOLM13 cells at 30 to 300 nM after 24 hrs by Annexin-V/propidium iodide staining based flow cytometry; assay type: functional, cell-based; outline: as §4

## CCn1nc(C2CC2)cc1Nc1nc(C(=O)NC)nc2[nH]c3cc(-c4c(C)noc4C)c(OC)cc3c12
[1]
  Activity: inactive
[2]
  IC50: 7 nM
  Ki: 1 nM
[3]
  IC50: 3.9 nM
  Ki: 0.27 nM
[4]
  Activity: inactive
[5]
  IC50: 25.6 nM
[6]
  IC50: 24.1 nM
[7]
  IC50: 6.6 nM
  Ki: 0.18 nM
[8]
  Activity: Active
[9]
  IC50: 3.1 nM
  Ki: 0.9 nM
[10]
  Activity: Dose-dependent effect
[11]
  Activity: inactive
[12]
  Activity: inactive
[13]
  Activity: inactive
[14]
  Activity: Dose-dependent effect
[15]
  IC50: 1.9 nM
  Ki: 0.21 nM
[16]
  IC50: 7 nM
  Ki: 0.5 nM
[17]
  Activity: inactive
[18]
  Activity: inactive
[19]
  Activity: inactive
